TMEM16A inh – TMEM16A chloride channel inhibitors, primary screen, cell-based, HTS; normalized B-score (activity score, 25-100; higher = stronger inhibition) at 10 µM; HEK293 TMEM16A/YFP iodide influx fluorescence, ionomycin; Anoctamin-1 (Mus musculus), Q8BHY3; actives 1.2% (n = 310,000);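 active = ratio plate-corrected score three or more library SD toward inhibition, starting fluorescence score within five deviations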;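 also: score derived from kinetic fluorescence span divided by baseline fluorescence per well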
MC4R antag cAMP – MC4R antagonists of cAMP signaling, primary screen, cell-based, TR-FRET, antagonist arm of biased-ligand search; actives 0.48% (n = 360,000); MC4R-expressing cells, MTII-stimulated cAMP, LANCE TR-FRET; inhibition, % at 6.5 µM;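 active = inhibition above its plate's cutoff, the mean of tested wells on that plate plus 3 SD, cut at about 29% in these data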
Target sequence (P32245 whole entry, looked up): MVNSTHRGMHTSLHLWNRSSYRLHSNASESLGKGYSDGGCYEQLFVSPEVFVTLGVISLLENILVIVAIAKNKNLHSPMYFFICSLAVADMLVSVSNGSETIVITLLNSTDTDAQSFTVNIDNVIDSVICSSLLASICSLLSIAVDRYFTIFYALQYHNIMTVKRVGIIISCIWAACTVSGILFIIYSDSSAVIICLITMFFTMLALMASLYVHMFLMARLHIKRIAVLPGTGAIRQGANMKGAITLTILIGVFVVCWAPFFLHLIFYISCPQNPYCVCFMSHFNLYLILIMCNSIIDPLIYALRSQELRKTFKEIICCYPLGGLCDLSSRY
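System – human MC4R-expressing U2OS cells · Also added – Melanotan II · Dosing – one concentration, 6.5 µM nominal · Timing – 30-min compound, 1-h challenge, 1-h detection, room temperature · Measured by – Eu-cAMP/anti-cAMP TR-FRET, emission 671 nm · Replicates – singlicate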
MC4R ag barr – MC4R agonists recruiting beta-arrestin, primary screen, cell-based, luminescence, agonist arm of biased-ligand search; Melanocortin receptor 4 (Homo sapiens), P32245; activation, % at 8.9 µM; U2OS MC4R beta-arrestin complementation; percent of melanotan II response, DMSO zero; actives 0.98% (n = 360,000); AID 540308, 2011;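 active = activation above a per-plate cutoff, the mean activation of sample wells on that plate plus 3 SD, cut at about 8% in these data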
TMEM16A act – TMEM16A chloride channel activators or potentiators, primary screen, cell-based, HTS; Anoctamin-1 (Mus musculus), Q8BHY3; HEK293 TMEM16A/YFP-H148Q/I152L, iodide quench fluorescence; hits give low values; B-score at 10 µM; actives 0.3% (n = 340,000);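 active = fluorescence-ratio B-score plate-corrected deviation score at least 3 library SD below zero, with starting fluorescence score within 5 deviations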;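 also: channel opened by trigger with iodide after compound preincubation; score built on the fluorescence ratio of max minus min over baseline; more negative score means more quench and so TMEM16A activation or potentiation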
Beta apoptosis – inhibitors of cytokine-induced beta cell apoptosis, primary screen, luminescence; INS-1E cytokine-induced death, ATP luminescence, 48 h; percent of positive-control rescue, neutral wells zero; protection from apoptosis, % (concentration not given with the values); actives 0.8% (n = 300,000); AID 435005, 2010;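 active = Every replicate reaches about 75%, or at least half do and their mean reaches it too, limit read from the data; inconclusive = At least half of replicates reach the limit but their mean does not; inactive = Under half of replicates reach the limit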;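 also: higher means more ATP so stronger rescue from cytokine killing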
CSC inhib – cancer stem cell viability inhibitors, primary screen, luminescence. cancer stem cell-like cells viability. inhibition, % at 7.5 µM. actives 1.1% (n = 300,000); in the data active = inhibition above about 75%; inconclusive = no clear call, values can overlap the other calls; tested in HMLE shEcad cells
Of the large screens only hits and unclear results are named; the others gave an inactive call. Only some compounds are listed: those with a hit (about 3.8% of all), similar ones and a draw of the others.

CC[C@]12c3[nH]c4cc(CCC(=O)N(C)C)ccc4c3CCN1C(=O)[C@@H](CC(=O)NCC13CC4CC(CC(C4)C1)C3)C[C@@H]2C(=O)N1CCN(C(=O)c2ccco2)CC1	none (no result: TMEM16A inh, TMEM16A act, Beta apoptosis, CSC inhib)
Cc1cc(C(=O)Nc2nc3c(s2)CCCC3)cs1	CSC inhib 86
O=S(=O)(c1ccc(N2CCCC2)nc1)N1CCCC1	none
CCSc1nnc(NC(=O)CN2C(=O)NC3(CCCC3)C2=O)s1	none (no result: TMEM16A inh, CSC inhib)
Cn1cccc1C(=O)OCc1cc(-c2ccco2)on1	none (no result: TMEM16A inh, CSC inhib)
CCCCOP(=O)(OCCCC)C1(C)CC(=O)CC(C)(C)C1 (stereo unspecified)	none (no result: TMEM16A inh, Beta apoptosis, CSC inhib)
O=C(O)c1cncc(C#Cc2ccccc2)c1	none
CCN(CC(=O)Nc1c(F)cccc1F)C(=O)c1cccn1C	none (no result: TMEM16A inh, TMEM16A act, Beta apoptosis, CSC inhib)
O=C(Nc1ccc(Cl)cc1)/C(=C/c1cccc(O)c1)c1nc2ccccc2s1	Beta apoptosis 105
CC(=O)c1ccc(NC(=O)c2ccccc2-c2ccccc2C(=O)O)cc1	none
CCCCCCN1C[C@H](O)[C@@H](n2cc(C3CC3)nn2)C[C@@H]1c1ccc(C)cc1	none (no result: TMEM16A inh, TMEM16A act, Beta apoptosis, CSC inhib)
Cc1cccc(C)c1OCC(O)CN1CCc2ccccc2C1 (stereo unspecified)	none
CN(C)CCn1c2ccccc2c2nc3ccc([N+](=O)[O-])cc3cc21	MC4R ag barr 8.3, CSC inhib inconclusive
C=C(CC[C@@H](O)C(C)(C)O)[C@H]1CC[C@]2(C)[C@@H]1CCC1[C@@]3(C)CC[C@H](O)C(C)(C)C3CC[C@]12C (stereo partly specified)	CSC inhib inconclusive (no result: TMEM16A inh)
Cc1csc(N/N=C/c2ccccn2)n1	CSC inhib 83
O=C(Nc1ccc(C(=O)N2CCCC2)cc1)c1cc(F)c(F)cc1Cl	none (no result: TMEM16A inh, TMEM16A act, Beta apoptosis, CSC inhib)
NS(=O)(=O)c1ccc(CNC(=S)Nc2ccc(Cl)c(Cl)c2)cc1	TMEM16A act -5.27
Cc1cccc(C(=O)Nc2cc(S(=O)(=O)N3CCOCC3)ccc2N2CCCCC2)c1	none (no result: TMEM16A inh, CSC inhib)
N#C/C(=C\c1ccc[nH]1)C(=O)N1CCCCC1	none
CC(C)Cc1cc(C(=O)Nc2ccc3c(c2)OCO3)no1	CSC inhib 122
C=C(C)Cn1c(SCC(=O)N/N=C/c2c(O)ccc3ccccc23)nc2ccccc2c1=O	CSC inhib 103
Cc1cc2cc(CN3C(=O)c4ccccc4C3=O)ccc2n1C	Beta apoptosis 100
Cc1ccc(N2C(=O)N(CC(=O)Nc3cc(Cl)ccc3C)C(=O)C2C)cc1 (stereo unspecified)	none
C/C(=N/Nc1cc(-c2ccccc2)nc(-c2ccccc2)n1)c1ccc(O)cc1	CSC inhib 106
CCOC(=O)CCSc1nc(C)cc(C(F)(F)F)c1C#N	none
CC1S/C(=N/N=C/c2cccc([N+](=O)[O-])c2)NC1=O (stereo unspecified)	CSC inhib 88
O=C(NCCCNC(=O)c1cccs1)c1cccs1	TMEM16A act -12
CC1CCCCN1Cc1nc2c(c(=O)n(C)c(=O)n2C)n1Cc1c(F)cccc1Cl (stereo unspecified)	CSC inhib 77
O=[N+]([O-])c1ccc(O)c(/C=N/Nc2ccccn2)c1	Beta apoptosis 105.4, CSC inhib 118.4
O=[N+]([O-])c1ccc(O)c(-c2cc(C(F)(F)F)nc(-c3ccccc3)n2)c1	TMEM16A inh 100, Beta apoptosis 119, CSC inhib 88
CCC1NC(=O)c2cccnc2-n2c1nc1cc(F)ccc1c2=O (stereo unspecified)	none (no result: TMEM16A inh, TMEM16A act, Beta apoptosis, CSC inhib)
N#Cc1cccc(NC(=O)CCc2ccc(S(=O)(=O)N3CCOCC3)cc2)c1	none (no result: TMEM16A inh)
CCN(CC)CCc1nc(-c2ccccc2)no1	none
COc1cc(NC(=O)CCc2c(C)noc2C)c(C(=O)O)cc1OC	none (no result: TMEM16A inh, TMEM16A act, Beta apoptosis, CSC inhib)
C/C(=N\NC(=O)C(c1ccccc1)c1ccccc1)c1ccccn1	Beta apoptosis 88
CC(C)Cn1c(SCC(=O)NC(=O)NC2CCCC2)nc2ccccc21	TMEM16A inh 25
Cc1c(CCOC(=O)C23CC4CC(CC(C)(C4)C2)C3)sc[n+]1Cc1ccccc1	none
Cc1ccc(-c2cc3cccc[n+]3cc2-c2ccc(C)cc2)cc1	Beta apoptosis 110
O=C(Cn1c2ccccc2c(=O)c2ccccc21)N/N=C/c1ccc(N2CCCC2)c([N+](=O)[O-])c1	CSC inhib 113
COc1cc(C)c(CN2CCN(CC(=O)Nc3ccccc3C(=O)NC3CC3)CC2)cc1OC	none (no result: TMEM16A inh)
COc1cc(OC)cc(-c2c(-c3cccs3)c3cc(-c4ccn[nH]4)ccc3n2C)c1	CSC inhib 87 (no result: TMEM16A inh)
Cc1ccccc1-c1nnc(SCC(=O)N(C)c2c(N)n(Cc3ccccc3)c(=O)[nH]c2=O)n1C	none
C=C(C)[C@@H]1CC[C@]2(C(=O)O)CC[C@]3(C)[C@H](CC[C@@H]4[C@@]5(C)CC[C@H](O)C(C)(C)[C@@H]5CC[C@]43C)[C@@H]12	CSC inhib 84 (no result: Beta apoptosis)
C/C=C(/CCC1NCCc2c1[nH]c1ccccc21)[Si](C)(C)C (stereo unspecified)	none (no result: TMEM16A inh, Beta apoptosis, CSC inhib)
CCNC(=O)C1CCCN(C(=O)c2ccc(F)c(Cl)c2)CC1 (stereo unspecified)	none (no result: TMEM16A inh, TMEM16A act, Beta apoptosis, CSC inhib)
COc1cc(C(=O)Oc2ccccc2/C=N/NC(=O)c2ccc(Cl)cc2Cl)cc(OC)c1OC	Beta apoptosis 92
C[C@H](CO)N1C[C@H](C)[C@@H](CN(C)C(=O)Nc2ccc(C(F)(F)F)cc2)Oc2c(NC(=O)Nc3ccc4c(c3)OCO4)cccc2C1=O	none (no result: TMEM16A inh)
Cc1ccc(Nc2nnc(SC3CCOC3=O)s2)cc1 (stereo unspecified)	none (no result: CSC inhib)
O=C(N/N=C/c1sc(=O)n(Cc2ccc(Br)cc2)c1Cl)c1ccco1	MC4R ag barr 26
COc1ccccc1-n1c(SCC(=O)Nc2ccc(C)cc2)nc(O)cc1=O	none
Oc1ccccc1-c1cc(C(F)(F)C(F)F)nc(-c2ccccc2)n1	none
O=S(=O)(c1ccc(Cl)cc1)N1CCC(n2cnc3cc(C(F)(F)F)ccc32)CC1	CSC inhib 85
CC(C)CCCCCCNC(=S)Nc1ccc(S(=O)(=O)N2CCOCC2)cc1	TMEM16A inh 100, Beta apoptosis 98, CSC inhib 91
Oc1ccc(Cl)cc1Sc1cc(Cl)ccc1O	TMEM16A act -5.6 (no result: TMEM16A inh, Beta apoptosis, CSC inhib)
CCCCCc1cc(=O)oc2c(C(CCN3CCCC(C)C3)c3cc(OC)c(OC)c(OC)c3)c(OC)cc(OC)c12 (stereo unspecified)	Beta apoptosis 110, CSC inhib 102
